Experimental data as given in ChEMBL document CHEMBL1147762, “A new chemical tool for exploring the physiological function of the PDE2 isozyme” (Bioorg Med Chem Lett, 2006).
Converted amounts (≈) assume the structure as drawn.

Columns and labels:
[1] = biological target: 3',5'-cyclic-AMP phosphodiesterase 4D (Homo sapiens, UniProt Q08499); experiment: Inhibitory activity against PDE4D by scintillation proximity assay
In short: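 Scintillation proximity assay for phosphodiesterase inhibition. Enzyme is used at a concentration within the linear range, and its KM was measured. Final substrate concentration is 1 µM, below one-third of KM, so IC50 approximates Ki. Results are means of n experiments with standard deviation.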

[2] = biological target: cAMP and cAMP-inhibited cGMP 3',5'-cyclic phosphodiesterase 10A (Homo sapiens, UniProt Q9Y233); experiment: Inhibitory activity against PDE10 by scintillation proximity assay
In short: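 Phosphodiesterase inhibition run as a scintillation proximity assay, with enzyme at a concentration in the linear range. Final substrate was 1 µM, below one-third of the enzyme K_M, so that IC50 approximates Ki. Values are means of n experiments with standard deviation.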

[3] = biological target: Adenosine receptor A2a (Homo sapiens) (UniProt P29274); experiment: Percentage binding to adenosine A2a receptor at 10 uM
Adenosine receptor A2a (Homo sapiens), sequence (P29274 whole entry): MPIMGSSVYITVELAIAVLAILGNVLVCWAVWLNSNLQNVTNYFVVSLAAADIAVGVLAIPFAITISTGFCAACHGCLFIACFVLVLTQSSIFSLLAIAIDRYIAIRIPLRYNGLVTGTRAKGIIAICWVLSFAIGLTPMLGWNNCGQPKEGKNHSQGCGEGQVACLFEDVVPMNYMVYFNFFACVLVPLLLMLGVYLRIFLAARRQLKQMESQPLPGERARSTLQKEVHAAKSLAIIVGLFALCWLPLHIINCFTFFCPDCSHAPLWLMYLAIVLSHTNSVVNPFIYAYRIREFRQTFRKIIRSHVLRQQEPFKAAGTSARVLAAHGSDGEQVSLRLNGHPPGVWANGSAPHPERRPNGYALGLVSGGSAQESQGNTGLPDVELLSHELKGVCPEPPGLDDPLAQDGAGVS

[4] = biological target: Adrenergic receptor alpha-2 (Homo sapiens) (UniProt P08913+P18825+P18089); experiment: Percentage binding to adrenergic alpha-2 receptor at 10 uM; format: protein assay
[5] = biological target: Beta-1 adrenergic receptor (Homo sapiens) (UniProt P08588); experiment: Percentage binding to adrenergic beta-1 receptor at 10 uM
Beta-1 adrenergic receptor (Homo sapiens), sequence (P08588 whole entry, looked up): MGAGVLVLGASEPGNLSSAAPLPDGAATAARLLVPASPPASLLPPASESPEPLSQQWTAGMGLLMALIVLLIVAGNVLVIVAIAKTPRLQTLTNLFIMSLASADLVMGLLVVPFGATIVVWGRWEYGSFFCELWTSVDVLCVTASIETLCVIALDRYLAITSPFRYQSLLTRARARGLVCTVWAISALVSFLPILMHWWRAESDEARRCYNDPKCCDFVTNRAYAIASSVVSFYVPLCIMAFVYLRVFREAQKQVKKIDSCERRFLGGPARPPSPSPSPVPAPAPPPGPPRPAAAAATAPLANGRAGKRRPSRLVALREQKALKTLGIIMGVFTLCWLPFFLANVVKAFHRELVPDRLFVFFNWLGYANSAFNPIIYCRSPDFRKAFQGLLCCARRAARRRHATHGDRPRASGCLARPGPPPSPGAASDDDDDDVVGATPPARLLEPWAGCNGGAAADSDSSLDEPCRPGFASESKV

[6] = biological target: Acetylcholine receptor; alpha1/beta1/delta/gamma (Homo sapiens) (UniProt P02708+P07510+P11230+Q07001); experiment: Percentage binding to muscle NACHR at 10 uM; format: tissue-based; settings: Muscle tissue
[7] = biological target: Kappa-type opioid receptor (Homo sapiens) (UniProt P41145); experiment: Percentage binding to opioid kappa at 10 uM
Kappa-type opioid receptor (Homo sapiens), sequence (P41145 whole entry): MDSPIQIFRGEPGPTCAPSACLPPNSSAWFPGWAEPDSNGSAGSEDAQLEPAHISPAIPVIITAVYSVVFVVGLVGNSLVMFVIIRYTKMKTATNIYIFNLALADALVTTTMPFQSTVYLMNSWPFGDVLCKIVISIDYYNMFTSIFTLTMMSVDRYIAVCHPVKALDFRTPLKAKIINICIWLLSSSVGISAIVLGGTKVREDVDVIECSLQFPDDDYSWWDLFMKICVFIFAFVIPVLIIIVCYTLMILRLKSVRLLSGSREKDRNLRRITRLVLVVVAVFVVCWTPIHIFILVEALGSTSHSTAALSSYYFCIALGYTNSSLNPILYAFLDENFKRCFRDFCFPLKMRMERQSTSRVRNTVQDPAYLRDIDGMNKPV

[8] = biological target: 5-hydroxytryptamine receptor 1A (Homo sapiens) (UniProt P08908); experiment: Percentage binding to serotonin 5HT1A at 10 uM
5-hydroxytryptamine receptor 1A (Homo sapiens), sequence (P08908 whole entry): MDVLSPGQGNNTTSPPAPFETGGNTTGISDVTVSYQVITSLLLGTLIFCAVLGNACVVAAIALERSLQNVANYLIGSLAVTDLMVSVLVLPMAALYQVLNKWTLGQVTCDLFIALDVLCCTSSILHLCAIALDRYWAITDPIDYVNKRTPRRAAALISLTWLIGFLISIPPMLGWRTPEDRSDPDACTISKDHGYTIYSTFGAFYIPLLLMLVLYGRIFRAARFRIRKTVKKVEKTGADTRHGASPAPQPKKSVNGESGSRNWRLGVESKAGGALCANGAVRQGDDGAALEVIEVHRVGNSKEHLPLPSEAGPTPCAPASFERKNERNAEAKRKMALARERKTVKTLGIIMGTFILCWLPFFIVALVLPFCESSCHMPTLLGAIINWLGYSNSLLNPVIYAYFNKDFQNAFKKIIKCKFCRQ

[9] = biological target: 5-hydroxytryptamine receptor 2A (Homo sapiens) (UniProt P28223); experiment: Percentage binding to serotonin 5HT2A at 10 uM
5-hydroxytryptamine receptor 2A (Homo sapiens), sequence (P28223 whole entry): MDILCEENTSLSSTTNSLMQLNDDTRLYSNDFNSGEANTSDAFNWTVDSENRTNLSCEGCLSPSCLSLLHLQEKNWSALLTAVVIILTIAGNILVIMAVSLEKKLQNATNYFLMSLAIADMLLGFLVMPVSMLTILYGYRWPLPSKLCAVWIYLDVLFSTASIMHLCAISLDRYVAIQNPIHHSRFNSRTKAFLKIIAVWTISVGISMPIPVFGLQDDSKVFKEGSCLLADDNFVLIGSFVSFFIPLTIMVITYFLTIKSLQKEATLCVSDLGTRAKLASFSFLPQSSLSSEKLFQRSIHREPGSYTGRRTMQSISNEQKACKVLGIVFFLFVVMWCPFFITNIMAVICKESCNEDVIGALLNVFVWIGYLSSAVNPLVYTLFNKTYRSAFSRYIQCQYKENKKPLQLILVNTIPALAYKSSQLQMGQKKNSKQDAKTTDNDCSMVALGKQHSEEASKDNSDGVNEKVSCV

[10] = biological target: 5-hydroxytryptamine receptor 2C (Homo sapiens) (UniProt P28335); experiment: Percentage binding to serotonin 5HT2C at 10 uM
5-hydroxytryptamine receptor 2C (Homo sapiens), sequence (P28335 whole entry): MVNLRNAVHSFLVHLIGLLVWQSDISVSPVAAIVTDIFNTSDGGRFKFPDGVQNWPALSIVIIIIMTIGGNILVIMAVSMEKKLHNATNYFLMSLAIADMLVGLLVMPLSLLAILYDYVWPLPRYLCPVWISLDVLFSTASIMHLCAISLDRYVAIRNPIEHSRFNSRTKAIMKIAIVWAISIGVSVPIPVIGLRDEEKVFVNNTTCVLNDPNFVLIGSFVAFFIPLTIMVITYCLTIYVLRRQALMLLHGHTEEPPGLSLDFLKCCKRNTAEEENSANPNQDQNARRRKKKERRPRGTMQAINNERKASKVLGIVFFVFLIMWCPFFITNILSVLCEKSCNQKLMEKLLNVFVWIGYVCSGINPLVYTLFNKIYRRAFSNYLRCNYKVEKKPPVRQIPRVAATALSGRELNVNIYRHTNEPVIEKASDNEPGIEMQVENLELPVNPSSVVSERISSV

[11] = biological target: AMP-activated protein kinase, AMPK (Homo sapiens) (UniProt P54646+O43741+P54619+Q9UGJ0+Q9Y478+Q13131+Q9UGI9); experiment: Inhibition of AMPK at 10 uM; format: protein-complex assay
[12] = biological target: Type-1 angiotensin II receptor (Homo sapiens) (UniProt P30556); experiment: Percentage binding to angiotensin II type1 receptor at 10 uM
[13] = biological target: B2 bradykinin receptor (Homo sapiens) (UniProt P30411); experiment: Percentage binding to bradykinin B2 at 10 uM
[14] = biological target: D(1A) dopamine receptor (Homo sapiens) (UniProt P21728); experiment: Percentage binding to dopamine D1 at 10 uM
[15] = biological target: D(2) dopamine receptor (Homo sapiens) (UniProt P14416); experiment: Percentage binding to dopamine D2 at 10 uM
[16] = biological target: Sodium-dependent dopamine transporter (Homo sapiens) (UniProt Q01959); experiment: Activity against dopamine uptake at 10 uM
Sodium-dependent dopamine transporter (Homo sapiens), sequence (Q01959 whole entry): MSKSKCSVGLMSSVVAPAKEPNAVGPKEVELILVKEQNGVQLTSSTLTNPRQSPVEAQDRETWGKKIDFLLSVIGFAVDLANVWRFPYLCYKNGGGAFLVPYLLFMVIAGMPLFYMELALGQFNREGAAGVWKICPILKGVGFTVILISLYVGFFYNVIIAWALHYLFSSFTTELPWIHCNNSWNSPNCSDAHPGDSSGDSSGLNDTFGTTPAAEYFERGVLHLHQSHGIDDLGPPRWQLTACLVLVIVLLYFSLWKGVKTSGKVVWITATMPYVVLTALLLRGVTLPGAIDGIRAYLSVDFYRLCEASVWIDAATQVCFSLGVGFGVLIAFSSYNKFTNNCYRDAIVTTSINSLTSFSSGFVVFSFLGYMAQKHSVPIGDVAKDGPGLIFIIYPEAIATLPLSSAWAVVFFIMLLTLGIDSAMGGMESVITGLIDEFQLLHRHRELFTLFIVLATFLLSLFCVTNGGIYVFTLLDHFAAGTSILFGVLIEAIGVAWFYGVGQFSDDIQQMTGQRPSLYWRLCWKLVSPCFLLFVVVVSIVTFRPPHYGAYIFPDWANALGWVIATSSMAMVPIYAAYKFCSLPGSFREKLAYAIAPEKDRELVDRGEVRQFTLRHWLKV

[17] = Percentage binding to GABA at 10 uM
In short: (§1)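 Single-concentration screen within a panel of 54 receptors and ion channels, measuring binding or interaction at each target.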

[18] = Activity against GABA uptake at 10 uM; in short: as §1
[19] = biological target: Melanocortin receptor 4 (Homo sapiens) (UniProt P32245); experiment: Percentage binding to MCR4 at 10 uM
Melanocortin receptor 4 (Homo sapiens), sequence (P32245 whole entry): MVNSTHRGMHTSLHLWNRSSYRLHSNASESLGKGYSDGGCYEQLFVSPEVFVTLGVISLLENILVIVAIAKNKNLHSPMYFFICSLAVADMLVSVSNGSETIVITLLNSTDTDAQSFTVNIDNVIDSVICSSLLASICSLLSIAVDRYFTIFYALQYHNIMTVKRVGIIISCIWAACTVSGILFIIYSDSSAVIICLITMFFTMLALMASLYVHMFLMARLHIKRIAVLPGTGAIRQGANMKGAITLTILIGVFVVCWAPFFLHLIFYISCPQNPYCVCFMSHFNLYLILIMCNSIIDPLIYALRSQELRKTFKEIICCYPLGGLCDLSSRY

[20] = biological target: Polyunsaturated fatty acid 5-lipoxygenase (Homo sapiens) (UniProt P09917); experiment: Inhibition of 5LOX at 10 uM
Polyunsaturated fatty acid 5-lipoxygenase (Homo sapiens), sequence (P09917 whole entry): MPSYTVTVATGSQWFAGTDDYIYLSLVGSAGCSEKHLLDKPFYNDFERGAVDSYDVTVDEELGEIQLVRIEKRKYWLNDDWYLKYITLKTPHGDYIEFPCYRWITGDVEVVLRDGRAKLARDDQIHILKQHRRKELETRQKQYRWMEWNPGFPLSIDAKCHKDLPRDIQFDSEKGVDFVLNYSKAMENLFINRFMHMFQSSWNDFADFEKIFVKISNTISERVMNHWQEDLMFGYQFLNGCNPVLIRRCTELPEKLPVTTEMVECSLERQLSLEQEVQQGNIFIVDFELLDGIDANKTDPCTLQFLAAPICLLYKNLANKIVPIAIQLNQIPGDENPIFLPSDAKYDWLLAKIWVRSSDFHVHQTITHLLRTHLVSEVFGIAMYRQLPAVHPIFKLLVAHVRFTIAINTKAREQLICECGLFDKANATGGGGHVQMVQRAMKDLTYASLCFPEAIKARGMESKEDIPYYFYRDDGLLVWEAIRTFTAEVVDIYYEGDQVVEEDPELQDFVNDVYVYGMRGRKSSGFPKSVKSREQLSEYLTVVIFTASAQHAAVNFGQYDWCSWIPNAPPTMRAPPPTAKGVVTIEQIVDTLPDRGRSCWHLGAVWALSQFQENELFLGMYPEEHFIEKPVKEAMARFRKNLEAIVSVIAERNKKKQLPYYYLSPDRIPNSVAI

[21] = biological target: Mitogen-activated protein kinase 14 (Homo sapiens) (UniProt Q16539); experiment: Inhibition of SAPK2a at 10 uM
Mitogen-activated protein kinase 14 (Homo sapiens), sequence (Q16539 whole entry): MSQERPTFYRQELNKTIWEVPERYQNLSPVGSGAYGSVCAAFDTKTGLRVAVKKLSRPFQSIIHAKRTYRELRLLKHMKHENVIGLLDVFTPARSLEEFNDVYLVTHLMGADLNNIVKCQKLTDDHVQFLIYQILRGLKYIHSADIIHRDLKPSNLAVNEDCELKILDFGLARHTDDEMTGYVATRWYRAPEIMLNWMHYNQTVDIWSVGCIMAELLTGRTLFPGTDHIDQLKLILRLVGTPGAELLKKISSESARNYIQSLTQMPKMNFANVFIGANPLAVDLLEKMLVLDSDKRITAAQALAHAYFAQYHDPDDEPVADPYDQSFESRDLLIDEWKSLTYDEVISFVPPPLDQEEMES

[22] = biological target: Mitogen-activated protein kinase 12 (Homo sapiens) (UniProt P53778); experiment: Inhibition of SAPK3 at 10 uM
Mitogen-activated protein kinase 12 (Homo sapiens), sequence (P53778 whole entry): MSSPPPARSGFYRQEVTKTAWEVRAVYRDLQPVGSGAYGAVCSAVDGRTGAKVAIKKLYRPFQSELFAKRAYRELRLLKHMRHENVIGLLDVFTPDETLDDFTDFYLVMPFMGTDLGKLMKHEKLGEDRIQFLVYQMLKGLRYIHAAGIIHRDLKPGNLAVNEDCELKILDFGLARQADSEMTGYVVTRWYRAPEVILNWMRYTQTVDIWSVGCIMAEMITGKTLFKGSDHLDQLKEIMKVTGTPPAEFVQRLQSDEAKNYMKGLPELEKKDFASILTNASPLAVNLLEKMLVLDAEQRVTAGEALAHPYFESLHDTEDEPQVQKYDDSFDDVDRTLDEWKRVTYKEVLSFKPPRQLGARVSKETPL

[23] = biological target: Protein kinase C alpha type (Homo sapiens) (UniProt P17252); experiment: Inhibition of PKCalpha at 10 uM
[24] = biological target: Voltage-dependent L-type calcium channel subunit alpha-1D (Homo sapiens) (UniProt Q01668); experiment: Percentage binding to dihydropyridine sensitive Ca2+ channel D at 10 uM; in short: as §1
[25] = Basolateral Caco-2 cell membrane permeability; format: ADME, cell-based; settings: human
[26] = Turbidimetric solubility at pH 7; format: ADME, organism-based, Homo sapiens
[27] = Apical cell permeability in parental MDCK cells

IC50 [1]: > 16 µM | IC50 [2]: > 16 µM | Activity [3]: 24% | Activity [4]: 16% | Activity [5]: 15% | Activity [6]: 0% | Activity [7]: 0% | Activity [8]: 23% | Activity [9]: 15% | Activity [10]: 0% | inhibition [11]: 8% | Activity [12]: 11% | Activity [13]: 5% | Activity [14]: 5% | Activity [15]: 12% | Activity [16]: 11% | Activity [17]: 3% | Activity [18]: 8% | Activity [19]: 12% | inhibition [20]: 35% | inhibition [21]: 0% | inhibition [22]: 7% | inhibition [23]: 13% | Activity [24]: 0% | Papp [25]: 32 ×10⁻⁶ cm/s | solubility kinetic [26]: 55 µg/mL (≈ 175 µM) | Papp [27]: 3 ×10⁻⁶ cm/s
Compound: CN1C(=O)C(C(=O)Nc2nncs2)c2cc3occc3cc21 (configuration not stated)
